Reference: ChEMBL document CHEMBL1759938, “Antioxidant xanthone derivatives induce cell cycle arrest and apoptosis and enhance cell death induced by cisplatin in NTUB1 cells associated with ROS” (Eur J Med Chem, 2011)
Activity calls are given as the source filed them. The rule behind the calls is not given here.

Assays:
[1] = molecular target: Xanthine dehydrogenase/oxidase (Homo sapiens, UniProt P47989); assay: Inhibition of xanthine oxidase activity assessed as uric acid formation pretreated for 15 mins before substrate addition measured after 5 mins; conditions: for inhibition (INH): 5 min
Chain of Xanthine dehydrogenase/oxidase (P47989 whole entry): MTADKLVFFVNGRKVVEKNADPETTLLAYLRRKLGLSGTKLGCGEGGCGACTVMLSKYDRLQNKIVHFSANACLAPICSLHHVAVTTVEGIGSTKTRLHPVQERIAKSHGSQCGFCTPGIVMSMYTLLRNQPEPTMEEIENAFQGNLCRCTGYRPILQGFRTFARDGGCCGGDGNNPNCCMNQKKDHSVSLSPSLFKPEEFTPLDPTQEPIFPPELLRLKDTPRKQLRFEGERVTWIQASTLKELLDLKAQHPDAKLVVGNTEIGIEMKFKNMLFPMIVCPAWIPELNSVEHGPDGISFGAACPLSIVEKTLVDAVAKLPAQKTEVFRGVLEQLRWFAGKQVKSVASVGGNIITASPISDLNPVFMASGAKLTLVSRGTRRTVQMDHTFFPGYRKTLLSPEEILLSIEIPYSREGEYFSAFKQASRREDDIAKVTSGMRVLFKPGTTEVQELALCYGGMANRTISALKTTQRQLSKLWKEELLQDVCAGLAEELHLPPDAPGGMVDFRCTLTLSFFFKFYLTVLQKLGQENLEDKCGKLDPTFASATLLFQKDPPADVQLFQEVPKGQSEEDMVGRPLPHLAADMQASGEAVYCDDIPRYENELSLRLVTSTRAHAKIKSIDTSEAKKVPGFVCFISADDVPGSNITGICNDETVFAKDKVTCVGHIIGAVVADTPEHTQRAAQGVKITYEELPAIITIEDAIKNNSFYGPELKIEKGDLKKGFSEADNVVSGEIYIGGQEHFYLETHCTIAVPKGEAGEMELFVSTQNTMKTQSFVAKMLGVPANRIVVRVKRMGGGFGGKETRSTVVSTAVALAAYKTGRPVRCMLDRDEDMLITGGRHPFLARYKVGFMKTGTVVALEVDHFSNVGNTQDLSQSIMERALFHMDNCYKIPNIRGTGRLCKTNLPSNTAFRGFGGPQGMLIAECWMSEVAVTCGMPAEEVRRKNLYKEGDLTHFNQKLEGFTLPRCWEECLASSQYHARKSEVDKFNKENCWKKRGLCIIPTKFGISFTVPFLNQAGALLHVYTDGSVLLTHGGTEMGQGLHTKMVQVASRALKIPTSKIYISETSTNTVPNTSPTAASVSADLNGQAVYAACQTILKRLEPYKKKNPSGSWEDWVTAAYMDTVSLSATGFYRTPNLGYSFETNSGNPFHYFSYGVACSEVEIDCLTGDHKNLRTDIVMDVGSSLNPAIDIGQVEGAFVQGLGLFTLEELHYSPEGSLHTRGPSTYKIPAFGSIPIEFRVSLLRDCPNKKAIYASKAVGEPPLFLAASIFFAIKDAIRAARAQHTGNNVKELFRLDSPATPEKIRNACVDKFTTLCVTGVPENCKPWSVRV

[2] = Antioxidant activity assessed as ABTS radical scavenging activity; type: functional
Procedure, shortened: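 ABTS (7 mM in deionized water) was mixed with 2.45 mM potassium persulfate to form the radical cation. 180 µL of this solution was combined with 40 µL of sample, and absorbance was read at 630 nm. Vitamin E served as positive control. Mean ± s.e.m., n = 3.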

[3] = Antioxidant activity against oxide-induced pBR322 DNA damage at 300 uM by agarose gel electrophoresis; type: functional
Procedure, shortened: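 Supercoiled pBR322 plasmid DNA (500 ng) in phosphate buffer pH 7.4, exposed for 20 min to superoxide generated by xanthine/xanthine oxidase, with or without test agent at 300 µM. SOD and quercetin were positive controls. Strand breaks were resolved by gel electrophoresis.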

[4] = Cytotoxicity against human NTUB1 cells after 72 hrs by MTT assay; type: functional, cell-based; conditions: NTUB1, 72 h
Procedure, shortened: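 NTUB1 cells in RPMI 1640 with 10% FBS were seeded at 1 × 10³ cells/well and left overnight at 37 °C. They were then exposed to graded concentrations for 72 h. MTT was added; plates were spun, the medium removed and DMSO added, and absorbance read at 540 nm. Viability is the ratio to untreated control, and IC50 was taken from the curve. Mean ± S.D., n = 3.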

[5] = Cell cycle arrest in human NTUB1 cells assessed as accumulation in subG1 phase at 60 uM after 24 hrs using propidium iodide by FACS analysis; type: functional, cell-based
Procedure, shortened: (§1)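 NTUB1 bladder carcinoma cells (3 × 10⁵ or 8 × 10⁵ per 10 cm dish) were exposed to 40 or 60 µM for 24 h. Cells were trypsinized, fixed in ice-cold methanol at −20 °C overnight, and stained with 50 µg/mL propidium iodide for 30 min at room temperature. DNA content was measured by flow cytometry, with the sub-G1 fraction taken as apoptosis. Three independent experiments.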

NTUB1 [6] = assay: Induction of apoptosis in human NTUB1 cells assessed as increase in ROS level at 40 uM after 24 hrs by flow cytometry; type: functional, cell-based
Procedure, shortened: (§2)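 NTUB1 cells in 6-well plates were treated for 24 h at 20 or 40 µM. Controls were 1 mM NAC and 10 µM cisplatin. 10 µM DCFH-DA was added 30 min before harvest; cells were then trypsinized and washed in PBS. DCF green fluorescence was read by flow cytometry through a 525 nm band-pass filter and expressed relative to control. Mean ± S.D., n = 3.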

[7] = Cytotoxicity against human SV-HUC1 cells at 0.3 to 50 uM after 72 hrs by MTT assay; type: cell-based; conditions: sv-huc1, 72 h
Procedure, shortened: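 SV-HUC1 cells (SV40-immortalized human uroepithelium), grown in F12 with 10% FBS, were seeded at 1 × 10³ cells/well and left overnight. Graded concentrations were applied for 72 h at 37 °C. Read-out was MTT formazan dissolved in DMSO, absorbance at 540 nm. Viability is expressed relative to untreated control. Mean ± S.D., n = 3.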

[8] = Induction of apoptosis in human NTUB1 cells assessed as increase in ROS level at 20 to 40 uM after 24 hrs by flow cytometry relative to control; type: functional; procedure, shortened: as §2
[9] = Cell cycle arrest in human NTUB1 cells assessed as accumulation in subG1 phase at 40 uM after 24 hrs using propidium iodide by FACS analysis; type: functional, cell-based; procedure, shortened: as §1
NTUB1 [10] = assay: Induction of apoptosis in human NTUB1 cells assessed as increase in ROS level at 20 uM after 24 hrs by flow cytometry; type: functional, cell-based; procedure, shortened: as §2

Row | IC50 [1] [µM] | inhibition (INH) [1] | IC50 ([2]; read-out: IC50) [µM] | Compound | Activity [3] | also measured
1 | 56.5 | Dose-dependent effect | 84.9 | CCN(CC)CCCOc1ccc2c(=O)c3ccccc3oc2c1 | Active | –
2 | – | – | 77.2 | VITAMIN E | – | –
3 | 53.5 | Dose-dependent effect | 80.5 | CCN(CC)CCCOc1ccc2c(=O)c3ccc(O)cc3oc2c1 | – | –
4 | 68.8 | Dose-dependent effect | 88.8 | O=c1c2ccc(O)cc2oc2cc(OCCCN3CCCC3)ccc12 | Active | –
5 | 44.3 | Dose-dependent effect | 76.5 | CN1CCN(CCCOc2ccc3c(=O)c4ccc(O)cc4oc3c2)CC1 | – | –
6 | 72.9 | Dose-dependent effect | 106 | O=c1c2ccc(O)cc2oc2cc(OCCCNC3CCCCC3)ccc12 | Active | –
7 | 82.3 | Dose-dependent effect | 69.3 | O=c1c2ccc(O)cc2oc2cc(OCCCN3CCCCC3)ccc12 | Active | IC50 [4]: 35.1 µM; Activity [5]: Active; Activity (NTUB1 [6]): Active; Activity [7]: Non-toxic; Activity [8]: 250%
8 | 37.8 | Dose-dependent effect | 90 | O=c1c2ccccc2oc2cc(OCCCN3CCCCC3)ccc12 | Active | IC50 [4]: 31.2 µM; Activity [9]: Active; Activity (NTUB1 [10]): Active; Activity [8]: 250%
9 | 91.9 | Dose-dependent effect | 65 | O=c1c2ccc(O)cc2oc2cc(OCCCN3CCNCC3)ccc12 | – | –
10 | 109 | Dose-dependent effect | 75.1 | O=c1c2ccccc2oc2cc(OCCCN3CCNCC3)ccc12 | Active | –
11 | 65.5 | Dose-dependent effect | – | O=c1c2ccccc2oc2cc(OCCCN3CCCC3)ccc12 | Active | IC50 [2]: Not Active
12 | 47.3 | Dose-dependent effect | 152 | CN1CCN(CCCOc2ccc3c(=O)c4ccccc4oc3c2)CC1 | Active | –
13 | 63 | Dose-dependent effect | 108 | O=c1c2ccc(O)cc2oc2cc(OCCCNC3CC3)ccc12 | Active | –

Row | Compound | IC50 [1] [µM] | inhibition (INH) [1] | IC50 ([2]; read-out: IC50) [µM] | Activity [3] | also measured
14 | Oc1ncnc2[nH]ncc12 [ALLOPURINOL] | – | Dose-dependent effect | – | – | –
